# Tests used:
# [1] = system: Bacillus thuringiensis; test: Antibacterial activity against Bacillus thuringiensis at 2 mg/ml after 24 hrs by agar diffusion assay; assay type: functional; settings: read-out: DIZ
# How it was run: (§1)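 Agar diffusion; compounds applied as 2 mg ml−1 solutions in DMSO to agar media seeded with the test bacterium (cultures maintained on nutrient agar). DMSO-only control included for each organism; ampicillin and chloramphenicol references at 2 mg ml−1. Plates incubated 24 h at 30 °C, then inhibition zone diameter (mm) measured.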
# [2] = system: Escherichia coli; test: Antibacterial activity against Escherichia coli at 2 mg/ml after 24 hrs by agar diffusion assay; assay type: functional; settings: read-out: DIZ; how it was run: as §1
structure (smiles),measurement,setting,value
N#CC(C(=O)N1NC(=O)C2C3c4ccccc4C(c4ccccc43)C2C1=O)=C1SCCS1 (centres undefined),zone of inhibition at 2000 µg/mL,[1],13 mm
N=c1oc2ccccc2cc1C(=O)N1NC(=O)C2C3c4ccccc4C(c4ccccc43)C2C1=O (centres undefined),zone of inhibition at 2000 µg/mL,[2],12 mm
same,zone of inhibition at 2000 µg/mL,[1],20 mm
CC1=Nc2c(s/c(=N\N)n2-c2ccccc2)C(=O)N2C(=O)C3C4c5ccccc5C(c5ccccc54)C3C(=O)N12 (centres undefined),zone of inhibition at 2000 µg/mL,[2],13 mm
same,zone of inhibition at 2000 µg/mL,[1],19 mm
O=C1C2C3c4ccccc4C(c4ccccc43)C2C(=O)N2C(=O)c3sc(=S)n(-c4ccccc4)c3N=CN12 (centres undefined),zone of inhibition at 2000 µg/mL,[2],12 mm
same,zone of inhibition at 2000 µg/mL,[1],13 mm
N#CC(Br)C(=O)N1NC(=O)C2C3c4ccccc4C(c4ccccc43)C2C1=O (centres undefined),zone of inhibition at 2000 µg/mL,[2],20 mm
same,zone of inhibition at 2000 µg/mL,[1],16 mm
CC1=Nc2c(sc(=S)n2-c2ccccc2)C(=O)N2C(=O)C3C4c5ccccc5C(c5ccccc54)C3C(=O)N12 (centres undefined),zone of inhibition at 2000 µg/mL,[2],11 mm
same,zone of inhibition at 2000 µg/mL,[1],16 mm
N#CC(Br)(Br)C(=O)N1NC(=O)C2C3c4ccccc4C(c4ccccc43)C2C1=O (centres undefined),zone of inhibition at 2000 µg/mL,[2],29 mm
same,zone of inhibition at 2000 µg/mL,[1],27 mm
N#CC(C(=O)N1NC(=O)C2C3c4ccccc4C(c4ccccc43)C2C1=O)=C1SCCCS1 (centres undefined),zone of inhibition at 2000 µg/mL,[2],16 mm
same,zone of inhibition at 2000 µg/mL,[1],15 mm
CSC(=S)C(C#N)C(=O)N1NC(=O)C2C3c4ccccc4C(c4ccccc43)C2C1=O (centres undefined),zone of inhibition at 2000 µg/mL,[2],22 mm
same,zone of inhibition at 2000 µg/mL,[1],22 mm
O=C1NN(C(=O)c2cc3ccccc3oc2=O)C(=O)C2C3c4ccccc4C(c4ccccc43)C12 (centres undefined),zone of inhibition at 2000 µg/mL,[2],15 mm
same,zone of inhibition at 2000 µg/mL,[1],16 mm
CS/C(Nc1ccccc1)=C(/C#N)C(=O)N1NC(=O)C2C3c4ccccc4C(c4ccccc43)C2C1=O (centres undefined),zone of inhibition at 2000 µg/mL,[2],30 mm
same,zone of inhibition at 2000 µg/mL,[1],26 mm
Nc1c(C(=O)N2NC(=O)C3C4c5ccccc5C(c5ccccc54)C3C2=O)sc(=S)n1-c1ccccc1 (centres undefined),zone of inhibition at 2000 µg/mL,[2],11 mm
same,zone of inhibition at 2000 µg/mL,[1],16 mm
Cc1cc(C)c2c(N/N=C(\C#N)C(=O)N3NC(=O)C4C5c6ccccc6C(c6ccccc65)C4C3=O)n[nH]c2n1 (centres undefined),zone of inhibition at 2000 µg/mL,[2],30 mm
same,zone of inhibition at 2000 µg/mL,[1],20 mm
CC1(C)S[C@@H]2[C@H](NC(=O)[C@H](N)c3ccccc3)C(=O)N2[C@H]1C(=O)O [AMPICILLIN],zone of inhibition at 2000 µg/mL,[2],18 mm
same,zone of inhibition at 2000 µg/mL,[1],19 mm
O=C(N[C@H](CO)[C@H](O)c1ccc([N+](=O)[O-])cc1)C(Cl)Cl [CHLORAMPHENICOL],zone of inhibition at 2000 µg/mL,[2],23 mm
same,zone of inhibition at 2000 µg/mL,[1],20 mm
